Activity calls are given as the source filed them. The rule behind the calls is not given here.
What was measured:
[1] = test system: Staphylococcus aureus; assay: Antibacterial activity against methicillin-sensitive Staphylococcus aureus; format: functional, organism-based
[2] = test system: Escherichia coli; assay: Antibacterial activity against Escherichia coli; format: functional, organism-based
[3] = test system: RAW264.7; assay: Inhibition of LPS-induced NO production in mouse RAW264.7 cells incubated 1 hr prior to LPS challenge measured after 20 hrs by Griess assay; format: functional, cell-based
Outline: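 RAW 264.7 cells seeded at 10^6 cells/mL and grown 20 h before compound (DMSO stock diluted 20-fold in medium). After 1 h pretreatment, LPS (10 μg/mL stock, 10 μL/well) added, then 20 h further incubation. Supernatant nitrite read by Griess reagent, 20 min at 23 °C, absorbance 550 nm, against 0–100 μM nitrite standards. Output expressed as % of solvent control; triplicate, mean and SD.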

[4] = test system: NIH3T3; assay: Inhibition of A23187-induced prostaglandin E2 production in Swiss albino mouse 3T3 cells; format: functional, cell-based
[5] = test system: Staphylococcus aureus; assay: Antibacterial activity against methicillin-resistant Staphylococcus aureus; format: functional, organism-based
[6] = test system: Staphylococcus epidermidis; assay: Antibacterial activity against Staphylococcus epidermidis; format: functional, organism-based
[7] = test system: RAW264.7; assay: Inhibition of LPS-induced TNF-alpha production in mouse RAW264.7 cells; format: functional, cell-based
[8] = test system: RAW264.7; assay: Selectivity index, ratio of EC50 for mouse RAW264.7 cells to IC50 for mouse RAW264.7 cells assessed as LPS-induced NO production; format: functional
Outline: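 Index is cytotoxicity EC50 in RAW 264.7 cells (24 h ATPlite) divided by the IC50 for inhibition of LPS-induced nitrite production in the same cells (Griess readout).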

[9] = Solubility of the compound; format: physicochemical
[10] = test system: Pseudomonas aeruginosa; assay: Antibacterial activity against Pseudomonas aeruginosa; format: functional, organism-based
[11] = test system: RAW264.7; assay: Cytotoxicity against mouse RAW264.7 cells after 24 hrs by ATPLite assay; format: cell-based; details: RAW264.7, 24 h
Outline: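 RAW 264.7 cells in colour-free DMEM with 10% FBS, 2 mM L-glutamine, 1 mM pyruvate, penicillin/streptomycin; 30 000 cells/well, compounds from DMSO stocks diluted 20-fold in medium, six concentrations; 24 h at 37 °C, 5% CO2. Cellular ATP read by ATPlite luminescence after lysis and 10 min dark adaptation. Chlorambucil as positive control; triplicate; EC50 from curve fit.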

For `C/C(=C\COc1ccc2ccc(=O)oc2c1)C1=C(CN2CCCC2C(=O)O)C(=O)C(C)(C)O1` (mixture of isomers), the Activity [1] was “inactive”, the Activity [2] was “inactive” and the IC50 [3] was 23.4 µM. The inhibition [4] was “inactive”, the Activity [5] was “inactive” and the Activity [6] was “inactive”. For the same molecule, the inhibition [7] was “inactive”, the “Selectivity Index” value [8] was 3.2 and the solubility [9] was 245 µg/mL. For the same molecule, the Activity [10] was “inactive” and the EC50 [11] was 74.7 µM.
